# Source: ChEMBL document CHEMBL5724801, “EUbOPEN Chemogenomics Library - Multiplex” (2024)
# Values joined by “and” are separate entries in the source; they are usually repeats but may differ in a detail not shown here. Identical values can stand only once.
# Tested on: U2OS
# Assay: Multiplex assay against U2OS
# Type: toxicity, cell-based
# Details: human
# Outline: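 Tubulin, mitochondrial-mass and membrane-permeability phenotypes are per cents of healthy-nucleus cells. Cells were gated by CellPathfinder machine learning into Hoechst high-intensity objects or normal cells, normal cells into healthy, pyknosed or fragmented nuclei, and pyknosed cells into mitotic or apoptotic. Before that, live cells stained at seeding with Hoechst33342, BioTracker Green Microtubule Cytoskeleton Dye, MitoTracker Red and Annexin V Alexa Fluor 680 were imaged on a CQ1 microscope at 37°C and 5% CO2 after compound addition.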
# [1] = 12 h, 1 µM, compound concentration 1 uM
# [2] = 12 h, 10 µM, compound concentration 10 uM
# [3] = 24 h, 1 µM, compound concentration 1 uM
# [4] = 24 h, 10 µM, compound concentration 10 uM
# [5] = 48 h, 1 µM, compound concentration 1 uM
# [6] = 48 h, 10 µM, compound concentration 10 uM
smiles,measurement,setting,value
COc1ccc(Cl)cc1[C@]1(F)C(=O)Nc2cc(C(F)(F)F)ccc21 [FLINDOKALNER],Population Apoptotic (%),[1],40.48% and 33.33%
same,Population Fragmented Nuclei (%),[1],1.33% and 3.73%
same,Population Healthy Nuclei (%),[1],87.53% and 81.37%
same,Population Hoechst High Intensity Objects (%),[1],0%
same,Population Membrane Permeable-Phenotype (%),[1],1.21% and 0.76%
same,Population Mitochondria Different-Phenotype (%),[1],0.3% and 7.63%
same,Population Mitotic Cells (%),[1],59.52% and 66.67%
same,Population Normal (%),[1],100%
same,Population Pyknosed Nuclei (%),[1],11.14% and 14.91%
same,Population Tubulin-Different-Phenotype (%),[1],0.61% and 0.76%
same,Total Cell Count,[1],377 and 161
same,Population Apoptotic (%),[2],21.43% and 29.17%
same,Population Fragmented Nuclei (%),[2],2.21% and 3.35%
same,Population Healthy Nuclei (%),[2],86.19% and 83.24%
same,Population Hoechst High Intensity Objects (%),[2],0%
same,Population Membrane Permeable-Phenotype (%),[2],0.64% and 5.37%
same,Population Mitochondria Different-Phenotype (%),[2],0% and 12.08%
same,Population Mitotic Cells (%),[2],78.57% and 70.83%
same,Population Normal (%),[2],100%
same,Population Pyknosed Nuclei (%),[2],11.6% and 13.41%
same,Population Tubulin-Different-Phenotype (%),[2],1.6% and 1.34%
same,Total Cell Count,[2],362 and 179
same,Population Apoptotic (%),[3],41.67% and 37.93%
same,Population Fragmented Nuclei (%),[3],1.57% and 1.48%
same,Population Healthy Nuclei (%),[3],88.98% and 84.24%
same,Population Hoechst High Intensity Objects (%),[3],0%
same,Population Membrane Permeable-Phenotype (%),[3],0.22% and 2.34%
same,Population Mitochondria Different-Phenotype (%),[3],0.22% and 5.26%
same,Population Mitotic Cells (%),[3],58.33% and 62.07%
same,Population Normal (%),[3],100%
same,Population Pyknosed Nuclei (%),[3],9.45% and 14.29%
same,Population Tubulin-Different-Phenotype (%),[3],0.88% and 0.58%
same,Total Cell Count,[3],508 and 203
same,Population Apoptotic (%),[4],29.63% and 42.11%
same,Population Fragmented Nuclei (%),[4],1.38% and 4.65%
same,Population Healthy Nuclei (%),[4],88.02% and 77.67%
same,Population Hoechst High Intensity Objects (%),[4],0%
same,Population Membrane Permeable-Phenotype (%),[4],1.34% and 7.78%
same,Population Mitochondria Different-Phenotype (%),[4],0% and 8.38%
same,Population Mitotic Cells (%),[4],70.37% and 57.89%
same,Population Normal (%),[4],100%
same,Population Pyknosed Nuclei (%),[4],10.61% and 17.67%
same,Population Tubulin-Different-Phenotype (%),[4],1.34% and 0%
same,Total Cell Count,[4],509 and 215
same,Population Apoptotic (%),[5],38.67% and 50%
same,Population Fragmented Nuclei (%),[5],2.32% and 1.61%
same,Population Healthy Nuclei (%),[5],89.42% and 82.32%
same,Population Hoechst High Intensity Objects (%),[5],0%
same,Population Membrane Permeable-Phenotype (%),[5],1.48% and 1.56%
same,Population Mitochondria Different-Phenotype (%),[5],0.12% and 5.08%
same,Population Mitotic Cells (%),[5],61.33% and 50%
same,Population Normal (%),[5],100%
same,Population Pyknosed Nuclei (%),[5],8.27% and 16.08%
same,Population Tubulin-Different-Phenotype (%),[5],0.74% and 0.78%
same,Total Cell Count,[5],907 and 311
same,Population Apoptotic (%),[6],34.18% and 46.94%
same,Population Fragmented Nuclei (%),[6],2.33% and 1.38%
same,Population Healthy Nuclei (%),[6],89.31% and 85.12%
same,Population Hoechst High Intensity Objects (%),[6],0%
same,Population Membrane Permeable-Phenotype (%),[6],0.83% and 3.24%
same,Population Mitochondria Different-Phenotype (%),[6],0% and 5.18%
same,Population Mitotic Cells (%),[6],65.82% and 53.06%
same,Population Normal (%),[6],100%
same,Population Pyknosed Nuclei (%),[6],8.36% and 13.5%
same,Population Tubulin-Different-Phenotype (%),[6],1.3% and 0.32%
same,Total Cell Count,[6],945 and 363
N[C@@]1(C(=O)O)CO[C@H]2[C@H](C(=O)O)[C@H]21 [LY-379268],Population Apoptotic (%),[1],85% and 100%
same,Population Fragmented Nuclei (%),[1],20% and 17%
same,Population Healthy Nuclei (%),[1],76% and 79%
same,Population Hoechst High Intensity Objects (%),[1],0%
same,Population Membrane Permeable-Phenotype (%),[1],2% and 8%
same,Population Mitochondria Different-Phenotype (%),[1],1% and 2%
same,Population Mitotic Cells (%),[1],14% and 0%
same,Population Normal (%),[1],99%
same,Population Pyknosed Nuclei (%),[1],3% and 2%
same,Population Tubulin-Different-Phenotype (%),[1],1% and 3%
same,Total Cell Count,[1],211 and 108
same,Population Apoptotic (%),[2],63% and 80%
same,Population Fragmented Nuclei (%),[2],30% and 19%
same,Population Healthy Nuclei (%),[2],61% and 77%
same,Population Hoechst High Intensity Objects (%),[2],0% and 1%
same,Population Membrane Permeable-Phenotype (%),[2],8% and 4%
same,Population Mitochondria Different-Phenotype (%),[2],2% and 1%
same,Population Mitotic Cells (%),[2],36% and 20%
same,Population Normal (%),[2],99% and 98%
same,Population Pyknosed Nuclei (%),[2],7% and 3%
same,Population Tubulin-Different-Phenotype (%),[2],3% and 1%
same,Total Cell Count,[2],264 and 143
same,Population Apoptotic (%),[3],88% and 100%
same,Population Fragmented Nuclei (%),[3],20% and 11%
same,Population Healthy Nuclei (%),[3],71% and 79%
same,Population Hoechst High Intensity Objects (%),[3],1% and 0%
same,Population Mitochondria Different-Phenotype (%),[3],1% and 2%
same,Population Mitotic Cells (%),[3],11% and 0%
same,Population Normal (%),[3],98% and 100%
same,Population Pyknosed Nuclei (%),[3],7% and 9%
same,Population Tubulin-Different-Phenotype (%),[3],1% and 6%
same,Total Cell Count,[3],245 and 133
same,Population Apoptotic (%),[4],81% and 90%
same,Population Fragmented Nuclei (%),[4],25% and 16%
same,Population Healthy Nuclei (%),[4],66% and 77%
same,Population Hoechst High Intensity Objects (%),[4],1%
same,Population Membrane Permeable-Phenotype (%),[4],8% and 4%
same,Population Mitochondria Different-Phenotype (%),[4],1% and 4%
same,Population Mitotic Cells (%),[4],18% and 10%
same,Population Normal (%),[4],98%
same,Population Pyknosed Nuclei (%),[4],7% and 6%
same,Population Tubulin-Different-Phenotype (%),[4],2% and 4%
same,Total Cell Count,[4],284 and 165
same,Population Apoptotic (%),[5],92% and 100%
same,Population Fragmented Nuclei (%),[5],13% and 15%
same,Population Healthy Nuclei (%),[5],79% and 72%
same,Population Hoechst High Intensity Objects (%),[5],1% and 2%
same,Population Membrane Permeable-Phenotype (%),[5],3% and 11%
same,Population Mitochondria Different-Phenotype (%),[5],2% and 5%
same,Population Mitotic Cells (%),[5],7% and 0%
same,Population Normal (%),[5],98% and 97%
same,Population Pyknosed Nuclei (%),[5],7% and 12%
same,Population Tubulin-Different-Phenotype (%),[5],3% and 5%
same,Total Cell Count,[5],348 and 178
same,Population Apoptotic (%),[6],92% and 90%
same,Population Fragmented Nuclei (%),[6],24% and 11%
same,Population Healthy Nuclei (%),[6],68% and 83%
same,Population Hoechst High Intensity Objects (%),[6],2%
same,Population Membrane Permeable-Phenotype (%),[6],9% and 3%
same,Population Mitochondria Different-Phenotype (%),[6],2%
same,Population Mitotic Cells (%),[6],7% and 9%
same,Population Normal (%),[6],97%
same,Population Pyknosed Nuclei (%),[6],7% and 4%
same,Population Tubulin-Different-Phenotype (%),[6],3%
same,Total Cell Count,[6],383 and 228
